Screening data deposited in PubChem by Broad Institute.
T cruzi growth-1: T. cruzi proliferation inhibition | AID 624255 | inhibition, % at 8.34 µM | hit rate 5.9% among 77,000 | T. cruzi beta-gal in NIH3T3, GalScreen luminescence, 90 h;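 active = mean inhibition above about 93%, with at least 55% of replicates each passing it, limit read from the data, passing the limit was not always enough; inconclusive = only one of those two conditions holds; inactive = neither condition holds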
GASC1 inh: blocks human GASC-1 (KDM4C) demethylase activity | Q9H3R0 | GST-KDM4C 2-372, H3K9me3 peptide, LANCE TR-FRET | inhibition, % at 12.5 µM | hit rate 0.15% among 96,000;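 active = mean replicate inhibition above about 25%, with at least 55% of replicates also reaching it, limit read from the data, passing the limit was not always enough; inconclusive = only one of those two conditions met; inactive = neither condition met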
Target sequence (Q9H3R0 2-372 limits assumed): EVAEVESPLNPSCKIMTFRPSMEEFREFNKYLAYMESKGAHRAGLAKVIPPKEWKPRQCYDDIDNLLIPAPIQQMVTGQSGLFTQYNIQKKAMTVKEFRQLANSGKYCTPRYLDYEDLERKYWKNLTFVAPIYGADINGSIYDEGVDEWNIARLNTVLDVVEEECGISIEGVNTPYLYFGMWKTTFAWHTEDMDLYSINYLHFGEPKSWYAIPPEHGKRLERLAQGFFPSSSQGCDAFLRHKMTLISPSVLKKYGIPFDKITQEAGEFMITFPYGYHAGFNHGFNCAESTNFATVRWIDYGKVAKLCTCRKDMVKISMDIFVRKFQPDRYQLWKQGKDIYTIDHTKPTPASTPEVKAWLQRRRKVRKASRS
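System – N-terminal GST-fused human GASC-1 (KDM4C) fragment, residues 2-372 · Input – enzyme final amount 10 nM · Technique – LANCE TR-FRET, Eu antibody, ULight-streptavidin, EDTA, ex 340 nm, em 618/671 nm · Medium – HEPES buffer, pH 7.5, plus ascorbate · Incubation – enzyme reaction 30 min, then detection 60 min, both room temperature · Reagent – H3K9me3 peptide with Fe(II)/2OG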
IDH1 mut inh: inhibitors of human IDH1 R132H | inhibition, % at 10 µM | AID 624101 | hit rate 0.18% among 70,000 | IDH1 R132H reductase, diaphorase/resazurin fluorescence, 60 min | O75874; in the data active = inhibition above about 34%; inconclusive = no clear call, values can overlap the other calls; inactive = below about 11%;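 note: 0% = DMSO and 100% = no enzyme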
Target sequence (O75874 whole entry R132H): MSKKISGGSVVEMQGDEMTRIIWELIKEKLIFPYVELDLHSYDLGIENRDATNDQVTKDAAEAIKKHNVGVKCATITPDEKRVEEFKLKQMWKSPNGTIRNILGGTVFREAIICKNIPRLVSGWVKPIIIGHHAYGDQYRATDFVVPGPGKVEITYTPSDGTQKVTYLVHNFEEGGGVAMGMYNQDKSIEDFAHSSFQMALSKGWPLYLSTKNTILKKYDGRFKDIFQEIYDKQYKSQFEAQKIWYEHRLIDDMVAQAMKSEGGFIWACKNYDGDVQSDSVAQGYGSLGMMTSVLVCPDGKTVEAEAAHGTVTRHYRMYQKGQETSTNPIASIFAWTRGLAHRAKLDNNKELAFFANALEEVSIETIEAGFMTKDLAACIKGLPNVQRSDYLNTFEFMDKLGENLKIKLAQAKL
T cruzi growth-2: blocks T. cruzi growth in NIH3T3 host cells. hit rate 72% among 5,600. shares compounds with T cruzi growth-1. inhibition, % at 8.35 µM. T. cruzi beta-gal in NIH3T3, GalScreen luminescence, 90 h;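 active = mean replicate inhibition above about 95% and at least 55% of replicates individually reaching it, limit read from the data; inconclusive = only one of the two criteria is met; inactive = neither criterion is met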
T cruzi growth-3: blocks T. cruzi growth in NIH3T3 host cells | shares compounds with T cruzi growth-1 | T. cruzi beta-gal in NIH3T3, GalScreen luminescence, 90 h | inhibition, % at 2.09 µM | hit rate 21% among 5,600;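 active = mean inhibition above about 95%, with at least 55% of replicates also reaching it, limit read from the data; inconclusive = meets just one of the two conditions; inactive = meets neither condition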;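 note: plate controls were neutral control median for no effect and positive control median for full effect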
3T3 cytotox: cytotoxicity in mouse NIH/3T3 fibroblasts; shares compounds with T cruzi growth-1; NIH/3T3 viability, CellTiter-Glo ATP luminescence, 90 h; cytotoxicity (signal decrease), % at 8.35 µM; hit rate 14% among 5,600;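 active = mean signal decrease across replicates above about 35% based on untreated-well scatter, with enough replicates individually passing, limit read from the data; inconclusive = no rule stated though some were filed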;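 note: 0% = median of neutral control wells and 100% = median of positive control wells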
NIH3T3 tox 2: NIH/3T3 (mouse) viability loss; shares compounds with T cruzi growth-1; NIH/3T3 viability, CellTiter-Glo ATP luminescence, 90 h; inhibition, % at 24.9 µM; hit rate 56% among 5,600; AID 651744;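 active = mean loss of cell viability signal at or above a set limit, and enough replicates individually reaching it; inconclusive = meets only the mean limit or only the replicate share; inactive = meets neither condition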;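 note: 0% = median of neutral control wells and 100% = median of positive control wells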
* hit, by the source's call; ? = inconclusive; nt = no result shown; + = active, no number. This excerpt belongs to a sample that is enriched for hits.

SMILES	T cruzi growth-1	GASC1 inh	IDH1 mut inh	T cruzi growth-2	T cruzi growth-3	3T3 cytotox	NIH3T3 tox 2
C[C@@H]1CN([C@H](C)CO)C(=O)c2cc(NC(=O)NC3CCCCC3)ccc2O[C@@H](C)CCCCO[C@@H]1CN(C)Cc1ccccc1	113.4*	0.3	3.0	108.1*	54.3	-13.2	31.4*
C[C@H](CO)N1C[C@H](C)[C@@H](CN(C)CC2CCCCC2)OCCCC[C@H](C)Oc2ccc(NC(=O)Nc3ccccc3)cc2C1=O	93.4	-0.1	1.1	nt	nt	nt	nt
COc1ccc(S(=O)(=O)N(C)CC(=O)Nc2cc(C(F)(F)F)ccc2Cl)cc1C	nt	nt	0.6	nt	nt	nt	nt
Cn1c(=O)[nH]c(=O)c2c1ncn2CC(=O)NCc1ccco1	nt	nt	0.4	nt	nt	nt	nt
O=C(NCc1ccc(F)cc1)[C@H]1[C@H](CO)[C@H]2Cn3c(cccc3=O)[C@@H]1N2	91.7	-0.9	nt	nt	nt	nt	nt
CCC(C)C1NC(=O)C(CC(C)C)NC(=O)C(CC(=O)O)NC(=O)C(C(C)C)NC(=O)C(CC(C)C)NC(=O)C(CC(C)C)NC(=O)C(CCC(N)=O)NC(=O)CC(CCCCCCCCCC(C)C)OC1=O (configuration not stated)	nt	nt	0.1	nt	nt	nt	nt
C[C@@H]1CN([C@H](C)CO)S(=O)(=O)c2ccc(C#Cc3ccncc3)cc2O[C@H]1CN(C)C(=O)Nc1ccc2c(c1)OCO2	35.5	12.9	nt	nt	nt	nt	nt
Cc1ccc(S(=O)(=O)Nc2ccc3c(c2)C(=O)N([C@H](C)CO)C[C@H](C)[C@H](CN(C)C(=O)Nc2ccc(C(F)(F)F)cc2)OCCCC[C@H](C)O3)cc1	100.6*	-0.1	nt	100.6*	115.8*	-15.5	-0.8
CN(C)c1ccc2c(c1)[C@@H]1C[C@@H](CC(=O)NCc3cc(F)ccc3F)O[C@@H](CO)[C@@H]1O2	+	8.9	-6.7	71.9	27.7	-8.6	8.8
C[C@H]1CCCCO[C@H](CN(C)C(=O)CCC(F)(F)F)[C@@H](C)CN([C@@H](C)CO)C(=O)c2cc(NS(=O)(=O)c3ccc(Cl)cc3)ccc2O1	75.4	-0.6	nt	nt	nt	nt	nt
CNc1nc(SC(C)C(=O)OC)nc(N2CCOCC2)n1 (configuration not stated)	nt	nt	0.0	nt	nt	nt	nt
NC(=O)C(Cc1ccccc1)NS(=O)(=O)c1ccc2oc3ccccc3c2c1 (configuration not stated)	nt	nt	-0.1	nt	nt	nt	nt
COc1ccc(CN(C)C[C@@H]2OCCCC[C@H](C)Oc3ccc(NC(=O)Nc4ccc(OC)cc4)cc3C(=O)N([C@H](C)CO)C[C@H]2C)cc1	66.8	nt	nt	nt	nt	nt	nt
O=C(Nc1ccc(S(=O)(=O)NCC2CCCO2)cc1)c1cc(-c2ccccc2)nc2ccccc12 (configuration not stated)	nt	nt	0.0	nt	nt	nt	nt
O=C(Nc1nccs1)[C@H]1[C@H](CO)[C@H]2Cn3c(cccc3=O)[C@H]2N1C(=O)C1CCC1	85.0	2.3	nt	nt	nt	nt	nt
Cc1ccc(S(=O)(=O)N(C)C[C@H]2OCCCC[C@@H](C)Oc3ccc(NS(=O)(=O)c4ccccc4)cc3C(=O)N([C@H](C)CO)C[C@H]2C)cc1	?	-1.1	nt	101.0*	73.1	4.4	-4.5
CC(C)NC(=O)Nc1ccc2c(c1)C(=O)N([C@@H](C)CO)C[C@H](C)[C@@H](CN(C)C(=O)NC1CCCCC1)OCCCC[C@H](C)O2	14.5	-1.0	0.6	nt	nt	nt	nt
C[C@@H]1CN([C@@H](C)CO)C(=O)c2cccc(NC(=O)Nc3ccc(C(F)(F)F)cc3)c2O[C@@H]1CN(C)Cc1ccc(Cl)c(Cl)c1	?	7.4	0.6	108.3*	59.6	4.6	99.8*
C[C@H]1CN([C@@H](C)CO)S(=O)(=O)c2ccc(C#Cc3ccccn3)cc2O[C@@H]1CN(C)Cc1cccc(F)c1	126.5*	-10.5	nt	97.9*	82.7	-32.0	69.9*
Cc1ccc(N=C2NC(=O)CC(C(=O)Nc3ccc(Cl)cc3)S2)cc1C (configuration not stated)	nt	nt	-0.6	nt	nt	nt	nt
C[C@H](CO)N1C[C@H](C)[C@@H](CN(C)C(=O)C2CCCCC2)OCCCC[C@H](C)Oc2ccc(NC(=O)Nc3ccc4c(c3)OCO4)cc2C1=O	111.0*	-0.1	3.4	78.9	5.6	-19.0	3.0
C[C@H]1CN([C@@H](C)CO)S(=O)(=O)c2ccc(C#CCN(C)C)cc2O[C@H]1CN(C)CC1CC1	110.5*	2.5	-1.3	?	43.3	14.8	12.3
CCC(=O)N1CCCCN2[C@H](C1)[C@@H](c1ccc(-c3cccnc3)cc1)[C@@H]2CO	-26.0	0.4	nt	nt	nt	nt	nt
N#C[C@H]1[C@H](c2ccc(-c3cccc(F)c3)cc2)[C@H](CO)N1S(=O)(=O)c1cccc(F)c1	96.2*	-1.7	nt	107.6*	74.6	37.2*	57.0*
COc1ccc(C2C(C(=O)Nc3cc(OC)c(Cl)cc3OC)=C(C)Nc3ncnn32)c(OC)c1 (configuration not stated)	nt	nt	1.1	nt	nt	nt	nt
SMILES	T cruzi growth-1	GASC1 inh	IDH1 mut inh	T cruzi growth-2	T cruzi growth-3	3T3 cytotox	NIH3T3 tox 2
CN1CCN(C(=O)c2cc3c(c(-c4cccc(C#CCC5CCCC5)c4)n2)[C@@H](CCO)N(S(=O)C(C)(C)C)C3)CC1 (some centres not stated)	72.9	nt	-0.2	nt	nt	nt	nt
COCC#Cc1ccc2c(c1)O[C@H](CN(C)S(=O)(=O)c1cccc(F)c1)[C@H](C)CN([C@H](C)CO)S2(=O)=O	107.3*	5.3	-0.6	93.3	74.4	29.8	62.5*
C[C@H](CO)N1C[C@H](C)[C@@H](CN(C)C(=O)Nc2ccc3c(c2)OCO3)Oc2cc(C3=CCCC3)ccc2S1(=O)=O	113.9*	0.4	-0.3	96.1*	44.9	-1.2	17.2
COc1ccc(CNC(=O)C[C@H]2C[C@H]3c4cc(N(C)C)ccc4O[C@H]3[C@H](CO)O2)cc1	-45.1	18.9	-0.8	nt	nt	nt	nt
COc1ccc(N(CC(=O)Nc2ccccc2-c2ccccc2)S(C)(=O)=O)cc1	nt	nt	-0.2	nt	nt	nt	nt
N#C[C@H]1[C@H](c2ccc(-c3ccc(F)cc3)cc2)[C@H](CO)N1c1nc(-c2ccccc2)cs1	nt	-5.8	nt	nt	nt	nt	nt
COCC#Cc1ccc([C@@H]2[C@H]3CN(Cc4cncnc4)CCCCN3[C@H]2CO)cc1	67.7	0.5	nt	nt	nt	nt	nt
C[C@@H]1CCCCO[C@@H](CN(C)S(=O)(=O)c2ccc(Cl)cc2)[C@@H](C)CN([C@H](C)CO)C(=O)c2cc(NS(=O)(=O)c3cccs3)ccc2O1	69.2	-1.7	nt	nt	nt	nt	nt
O=C(c1ccc(F)cc1)N1CC[C@H]2[C@H](CO)Nc3ccc(C#Cc4ccccc4F)cc3[C@H]21	nt	-0.2	nt	nt	nt	nt	nt
C[C@@H]1CN([C@H](C)CO)C(=O)c2cc(NC(=O)Nc3ccc(F)cc3)ccc2O[C@@H](C)CCCCO[C@@H]1CN(C)S(=O)(=O)c1cccs1	-47.4	-1.1	nt	nt	nt	nt	nt
